# Experimental data reported in ChEMBL document CHEMBL1154191, “Evaluation of spirocyclic 3-(3-fluoropropyl)-2-benzofurans as sigma1 receptor ligands for neuroimaging with positron emission tomography” (J Med Chem, 2009).
# System: Kidney
# Assay: Biodistribution in CD1 mouse kidney assessed per gram of wet tissue at 400 to 600 kBq, iv after 30 mins post-injection by gamma counting
# Assay type: ADME, organism-based
# Settings: in vivo, 0.5 h
# Procedure, shortened: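 Female CD-1 mice (~8-12 weeks, 20-28 g) were fasted 24 h with free water. Conscious mice got 400-600 kBq [¹⁸F] tracer in saline by tail vein. At 5, 30, 60 or 120 min (n=4-5 per time) they were anesthetized, blood and urine sampled, then killed by cervical dislocation. Organs were weighed and γ-counted, giving % ID/g wet tissue.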
smiles,measurement,value
[18F]CCCC1OC2(CCN(Cc3ccccc3)CC2)c2ccccc21 (stereo unspecified),Drug uptake,7.49 %ID
